Data as given in ChEMBL document CHEMBL1649143, “In vitro activities of fluconazole and voriconazole against clinical isolates of Candida spp. determined by disk diffusion testing in Turin, Italy” (2009).
≈ marks a conversion by molar mass, not a printed value.

How the values were obtained:
Pichia norvegensis [1] = assay: Antifungal activity against Candida norvegensis assessed as percent resistant isolates at 25 ug/disc by CLSI M44-A disk diffusion method; format: functional
In short: (§1)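 Agar disk diffusion per CLSI M44-A on clinical Candida isolates collected in Turin, Italy; 1,024 isolates tested in total. Each isolate was classed as susceptible (S), susceptible-dose dependent (SDD) or resistant (R), and the percentage of isolates per species in each category was reported.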

Candida = assay: Antifungal activity against Candida sp. by reference dilution method; format: functional
Candida tropicalis [2] = assay: Antifungal activity against Candida tropicalis by reference dilution method; format: functional
Nakaseomyces glabratus [3] = assay: Antifungal activity against Candida glabrata assessed as dose dependent percent susceptible isolates at 25 ug/disc by CLSI M44-A disk diffusion method; format: functional; in short: as §1
Nakaseomyces glabratus [4] = assay: Antifungal activity against Candida glabrata assessed as percent susceptible isolates at 25 ug/disc by CLSI M44-A disk diffusion method; format: functional; in short: as §1
Pichia norvegensis [5] = assay: Antifungal activity against Candida norvegensis assessed as dose dependent percent susceptible isolates at 25 ug/disc by CLSI M44-A disk diffusion method; format: functional; in short: as §1
Pichia kudriavzevii [6] = assay: Antifungal activity against Candida krusei assessed as dose dependent percent susceptible isolates at 25 ug/disc by CLSI M44-A disk diffusion method; format: functional; in short: as §1
Pichia norvegensis [7] = assay: Antifungal activity against Candida norvegensis by reference dilution method; format: functional
Cyberlindnera jadinii = assay: Antifungal against Candida utilis assessed as percent susceptible isolates at 25 ug/disc by CLSI M44-A disk diffusion method; format: functional
In short: (§2)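 Clinical yeast isolates tested by agar disk diffusion per CLSI M44-A. Zone diameters were converted to MICs by an automated zone-reading system applying species-specific linear regression against reference dilution MICs. Isolates were classed as susceptible, susceptible-dose dependent or resistant using CLSI MIC breakpoints, and reported as number and percent susceptible per species.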

Nakaseomyces glabratus [8] = assay: Antifungal activity against Candida glabrata by reference dilution method; format: functional
[9] = Antifungal activity against Candida membranifaciens assessed as percent susceptible isolates at 25 ug/disc by CLSI M44-A disk diffusion method; format: functional; in short: as §2
[10] = Antifungal activity against Candida holmii assessed as percent susceptible isolates at 25 ug/disc by CLSI M44-A disk diffusion method; format: functional; settings: Kazachstania exigua; in short: as §2
Candida albicans [11] = assay: Antifungal activity against Candida albicans assessed as percent susceptible isolates at 25 ug/disc by CLSI M44-A disk diffusion method; format: functional; in short: as §1
Pichia kudriavzevii [12] = assay: Antifungal activity against Candida krusei assessed as percent susceptible isolates at 25 ug/disc by CLSI M44-A disk diffusion method; format: functional; in short: as §1
Candida tropicalis [13] = assay: Antifungal activity against Candida tropicalis assessed as dose dependent percent susceptible isolates at 25 ug/disc by CLSI M44-A disk diffusion method; format: functional; in short: as §1
Pichia kudriavzevii [14] = assay: Antifungal activity against Candida krusei by reference dilution method; format: functional
Diutina rugosa = assay: Antifungal activity against Candida rugosa assessed as percent susceptible isolates at 25 ug/disc by CLSI M44-A disk diffusion method; format: functional; in short: as §2
Candida albicans [15] = assay: Antifungal activity against Candida albicans by reference dilution method; format: functional
Nakaseomyces glabratus [16] = assay: Antifungal activity against Candida glabrata assessed as percent resistant isolates at 25 ug/disc by CLSI M44-A disk diffusion method; format: functional; in short: as §1
Pichia kudriavzevii [17] = assay: Antifungal activity against Candida krusei assessed as percent resistant isolates at 25 ug/disc by CLSI M44-A disk diffusion method; format: functional; in short: as §1
Candida parapsilosis [18] = assay: Antifungal activity against Candida parapsilosis by reference dilution method; format: functional; settings: Lodderomyces parapsilosis
Clavispora lusitaniae = assay: Antifungal activity against Candida lusitaniae assessed as percent susceptible isolates at 25 ug/disc by CLSI M44-A disk diffusion method; format: functional; in short: as §2
Kluyveromyces marxianus [19] = assay: Antifungal activity against Candida kefyr assessed as percent resistant isolates at 25 ug/disc by CLSI M44-A disk diffusion method; format: functional; in short: as §1
Candida albicans [20] = assay: Antifungal activity against Candida albicans assessed as dose dependent percent susceptible isolates at 25 ug/disc by CLSI M44-A disk diffusion method; format: functional; in short: as §1
Kluyveromyces marxianus [21] = assay: Antifungal activity against Candida kefyr assessed as percent susceptible isolates at 25 ug/disc by CLSI M44-A disk diffusion method; format: functional; in short: as §1
Kluyveromyces marxianus [22] = assay: Antifungal activity against Candida kefyr by reference dilution method; format: functional
Candida albicans [23] = assay: Antifungal activity against Candida albicans assessed as percent resistant isolates at 25 ug/disc by CLSI M44-A disk diffusion method; format: functional; in short: as §1
[Candida] intermedia = Antifungal activity against Candida intermedia assessed as percent susceptible isolates at 25 ug/disc by CLSI M44-A disk diffusion method; format: functional, Sungouiella intermedia; in short: as §2
Candida tropicalis [24] = assay: Antifungal activity against Candida tropicalis assessed as percent susceptible isolates at 25 ug/disc by CLSI M44-A disk diffusion method; format: functional; in short: as §1
[25] = Antifungal activity against Candida humicola assessed as percent susceptible isolates at 25 ug/disc by CLSI M44-A disk diffusion method; format: functional; in short: as §2
Candida parapsilosis [26] = assay: Antifungal activity against Candida parapsilosis assessed as dose dependent percent susceptible isolates at 25 ug/disc by CLSI M44-A disk diffusion method; format: functional; in short: as §1
Candida parapsilosis [27] = assay: Antifungal activity against Candida parapsilosis assessed as percent susceptible isolates at 25 ug/disc by CLSI M44-A disk diffusion method; format: functional; in short: as §1
Candida tropicalis [28] = assay: Antifungal activity against Candida tropicalis assessed as percent resistant isolates at 25 ug/disc by CLSI M44-A disk diffusion method; format: functional; in short: as §1
Pichia fermentans = assay: Antifungal activity against Candida lambica assessed as percent susceptible isolates at 25 ug/disc by CLSI M44-A disk diffusion method; format: functional; in short: as §2

Compound: OC(Cn1cncn1)(Cn1cncn1)c1ccc(F)cc1F [FLUCONAZOLE]
- Activity (Pichia norvegensis [1]): 79%
- MIC50 (Candida): 2 µg/mL (≈ 6.53 µM)
- MIC90 (Candida): 128 µg/mL (≈ 418 µM)
- MIC50 (Candida tropicalis [2]): 2 µg/mL (≈ 6.53 µM)
- MIC90 (Candida tropicalis [2]): 16 µg/mL (≈ 52.2 µM)
- Activity (Nakaseomyces glabratus [3]): 9%
- Activity (Nakaseomyces glabratus [4]): 82%
- Activity (Pichia norvegensis [5]): 21%
- Activity (Pichia kudriavzevii [6]): 21%
- MIC50 (Pichia norvegensis [7]): 128 µg/mL (≈ 418 µM)
- MIC90 (Pichia norvegensis [7]): 256 µg/mL (≈ 836 µM)
- Activity (Cyberlindnera jadinii): 92.9%
- MIC50 (Nakaseomyces glabratus [8]): 4 µg/mL (≈ 13.1 µM)
- MIC90 (Nakaseomyces glabratus [8]): 64 µg/mL (≈ 209 µM)
- Activity [9]: 92.9%
- Activity [10]: 92.9%
- Activity (Candida albicans [11]): 98%
- Activity (Pichia kudriavzevii [12]): 11%
- Activity (Candida tropicalis [13]): 3%
- MIC50 (Pichia kudriavzevii [14]): 128 µg/mL (≈ 418 µM)
- MIC90 (Pichia kudriavzevii [14]): 256 µg/mL (≈ 836 µM)
- Activity (Diutina rugosa): 92.9%
- MIC50 (Candida albicans [15]): 0.5 µg/mL (≈ 1.63 µM)
- MIC90 (Candida albicans [15]): 4 µg/mL (≈ 13.1 µM)
- Activity (Nakaseomyces glabratus [16]): 9%
- Activity (Pichia kudriavzevii [17]): 68%
- MIC50 (Candida parapsilosis [18]): 0.5 µg/mL (≈ 1.63 µM)
- MIC90 (Candida parapsilosis [18]): 4 µg/mL (≈ 13.1 µM)
- Activity (Clavispora lusitaniae): 92.9%
- Activity (Kluyveromyces marxianus [19]): 4%
- Activity (Candida albicans [20]): 1%
- Activity (Kluyveromyces marxianus [21]): 96%
- MIC50 (Kluyveromyces marxianus [22]): 0.25 µg/mL (≈ 0.816 µM)
- MIC90 (Kluyveromyces marxianus [22]): 0.25 µg/mL (≈ 0.816 µM)
- Activity (Candida albicans [23]): 1%
- Activity ([Candida] intermedia): 92.9%
- Activity (Candida tropicalis [24]): 92%
- Activity [25]: 92.9%
- Activity (Candida parapsilosis [26]): 4%
- Activity (Candida parapsilosis [27]): 96%
- Activity (Candida tropicalis [28]): 5%
- Activity (Pichia fermentans): 92.9%
